Here are results for 52 molecules from ChEMBL document CHEMBL1136549, “Novel antifungal beta-amino acids: synthesis and activity against Candida albicans” (Bioorg Med Chem Lett, 2003).

The subject of the test is Candida albicans. Briefly: In vitro inhibitory activity against Candida albicans. The class given is functional, organism-based. A digest of the protocol: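 Microbroth dilution; C. albicans ATCC 36082, inoculum 10³ cfu/mL in YNB medium (yeast-nitrogen base 6.7 g/L, glucose 10 g/L, pH 7). Incubated 24 h at 37 °C; growth read photo-/nephelometrically at 360 nm; IC₅₀ determined.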

The mark [1] stands for this setting: Candida albicans, read-out: IC50.

SMILES strings stand for the structures. ≈ marks a conversion by molar mass, not a printed value.

As for `Cl.N[C@H]1C=CCC[C@H]1C(=O)O`, the IC50 under setting [1] came out at 0.03 mg/L.

As to `C=C1C[C@H](NC(=O)OC(C)(C)C)[C@H](C(=O)O)C1`, the IC50 under setting [1] turned out to be 16 mg/L (≈ 66.3 µM).

`Cl.N[C@H]1C=CC[C@H]1C(=O)O`: the concentration for half-maximal inhibition (IC50) under setting [1] stood at 0.5 mg/L.

With `C=C1C[C@H](N)[C@H](C(=O)O)C1C.Cl` (some centres not stated), the IC50 turned out to be 128 mg/L.

In turn, `C=C=C1C[C@H](N)[C@H](C(=O)O)C1.Cl` registered a half-inhibitory concentration (IC50) of 128 mg/L.

Take `C=C1C[C@H](N)[C@H](C(=O)N[C@H](CC(C)C)C(=O)O)C1.Cl`: the IC50 under setting [1] worked out at 16 mg/L.

Turning to `Cl.N[C@H]1CC[C@H]1C(=O)O`, the half-maximal inhibitory concentration (IC50) came out at 128 mg/L.

Turning to `C=C1C[C@H](N)[C@H](C(=O)OC)C1.Cl`, under setting [1], the IC50 stood at 2 mg/L.

In the case of `N[C@H]1CC2(CC2)C[C@H]1C(=O)O`, under setting [1], the concentration for half-maximal inhibition (IC50) turned out to be 32 mg/L (≈ 206 µM).

`Cl.N[C@H]1CC(O)C[C@H]1C(=O)O` (some centres not stated) came in with a 50% inhibitory concentration (IC50) of 128 mg/L.

Consider `C=C1CC[C@@H](C(=O)O)[C@H]1N.Cl`, for which the 50% inhibitory concentration (IC50) under setting [1] turned out to be 32 mg/L.

With `CC1=C[C@@H](C(=O)O)[C@@H](N)C1.Cl`, the IC50 under setting [1] worked out at 32 mg/L.

Take `C=C1C[C@@H](N)[C@@H](C(=O)O)C1.Cl`: the IC50 stood at 128 mg/L.

As to `CC1(C)C[C@H](N)[C@H](C(=O)O)C1.Cl`, the IC50 turned out to be 256 mg/L.

As to `C=C1C[C@H](N)[C@H](C(=O)O)C1` [ICOFUNGIPEN], the IC50 under setting [1] was 0.13 mg/L (≈ 0.921 µM).

`C=C1C[C@H](N)[C@H](C(=O)NO)C1`: the IC50 under setting [1] is 32 mg/L (≈ 205 µM).

In turn, `C[C@]1(N)CCC[C@H]1C(=O)O.Cl` yielded an IC50 of 64 mg/L.

Molecule `CC1CC[C@@H](C(=O)O)[C@H]1N.Cl` (some centres not stated) registered a half-maximal inhibitory concentration (IC50) of 128 mg/L.

Regarding `C=C1CC[C@H](N)[C@H](C(=O)O)C1.Cl`, the IC50 was > 256 mg/L.

For the molecule `Cl.N[C@H]1CCC[C@H]1P(=O)(O)O`, the 50% inhibitory concentration (IC50) is > 256 mg/L.

`C=C1C[C@H](C(=O)O)[C@@H](N)C1.Cl` showed a half-inhibitory concentration (IC50) of 128 mg/L.

Consider `C=C1C[C@H](N)[C@H](C(=O)NC)C1.Cl`, for which the IC50 under setting [1] amounted to 32 mg/L.

For the molecule `Cl.N[C@H]1CCC[C@H]1C(=O)O`, the 50% inhibitory concentration (IC50) under setting [1] was found to be 0.13 mg/L.

As for `N[C@H]1CCC[C@H]1C(F)(F)F`, under setting [1], the IC50 came to 1 mg/L (≈ 6.53 µM).

In the case of `CC1CC[C@H](N)[C@@H]1C(=O)O.Cl` (stereo in doubt), the concentration for half-maximal inhibition (IC50) under setting [1] turned out to be 8 mg/L.

For `C=C1C[C@H](NCC)[C@H](C(=O)O)C1`, the IC50 was determined as 128 mg/L (≈ 756 µM).

Turning to `Cl.Cl.N[C@H]1CCN[C@H]1C(=O)O`, the IC50 was > 256 mg/L.

For `Cl.Cl.NC1C[C@H](N)[C@H](C(=O)O)C1` (mixture of isomers), the 50% inhibitory concentration (IC50) was found to be 64 mg/L.

`CC1C[C@H](N)[C@H](C(=O)O)C1.Cl` (mixture of isomers): under setting [1], the IC50 is 4 mg/L.

Regarding `N[C@H]1CSC[C@H]1C(=O)O`, the IC50 is 64 mg/L (≈ 435 µM).

As to `Cl.N[C@H]1CCC[C@H]1S(=O)(=O)O`, the IC50 is > 256 mg/L.

In the case of `N[C@H]1COC[C@H]1C(=O)O`, under setting [1], the IC50 turned out to be 32 mg/L (≈ 244 µM).

In the case of `C=C1C[C@@H](CO)[C@@H](N)C1`, the IC50 was > 256 mg/L.

As to `CC1=C[C@H](N)[C@H](C(=O)O)C1.Cl`, under setting [1], the half-maximal inhibitory concentration (IC50) came out at 8 mg/L.

Regarding `Cl.N[C@H]1CCS[C@H]1C(=O)O`, the concentration for half-maximal inhibition (IC50) was > 256 mg/L.

With `C=C1C[C@H](NC(=O)[C@@H](N)CC(C)C)[C@H](C(=O)O)C1.Cl`, under setting [1], the IC50 stood at 2 mg/L.

`Cl.N[C@H]1CCCC[C@H]1C(=O)O` showed an IC50 of 128 mg/L.

As for `C=C1C[C@H](N)[C@H](c2nnn[nH]2)C1.Cl`, the half-maximal inhibitory concentration (IC50) is 128 mg/L.

In the case of `C=C1C[C@@H](C(=O)O)[C@H]1N.Cl`, the IC50 was > 256 mg/L.

Regarding `CC1C=C(C(=O)O)C(N)C1.Cl` (configuration not stated), the IC50 under setting [1] is 16 mg/L.

`Cl.N[C@H]1C=CCO[C@H]1C(=O)O` showed an IC50 of 64 mg/L.

In the case of `CCCC(N)CC(=O)O.Cl` (configuration not stated), the IC50 is > 256 mg/L.

Regarding `Cl.N[C@H]1CC2(C[C@H]1C(=O)O)OCCO2`, the IC50 under setting [1] amounted to 32 mg/L.

`CCCC/C=C1/C[C@H](N)[C@H](C(=O)O)C1.Cl` registered a half-inhibitory concentration (IC50) of 128 mg/L.

For the molecule `C=C1CC[C@@H](C(=O)O)[C@@H](N)C1.Cl`, under setting [1], the IC50 is 16 mg/L.

The molecule `Cl.N[C@H]1CC(F)(F)C[C@H]1C(=O)O` had an IC50 of 128 mg/L.

Regarding `C=C1CN[C@H](C(=O)O)C1.Cl`, the IC50 under setting [1] worked out at 32 mg/L.

Take `Cl.N[C@H]1CC=CC[C@H]1C(=O)O`: the half-maximal inhibitory concentration (IC50) stood at 128 mg/L.

`C=C1C[C@H](N)[C@@H]1C(=O)O.Cl`: the IC50 is > 256 mg/L.

In turn, `C=C1C[C@@H](C(=O)O)[C@@H](N)C1C.Cl` (mixture of isomers) registered an IC50 of 64 mg/L.

With `CC1CC[C@H](N)[C@@H]1C(=O)O.Cl` (single isomer, unassigned; Diastereomer B), the IC50 stood at 16 mg/L.

`C=CC1C[C@H](N)[C@H](C(=O)O)C1.Cl` (some centres not stated): the IC50 amounted to 128 mg/L.

For orientation: IC50 means the concentration at which inhibition is half-maximal.
